Screening data deposited in PubChem by The Scripps Research Institute Molecular Screening Center.
Sampled rows, rich in hits. Any-hit rate of the full collection: about 2.8%.
PAFAH1B3 FP inh – PAFAH1B3 (human) inhibition | Q15102 | recombinant PAFAH1B3, FP-rhodamine probe, fluorescence polarization | inhibition, % at 3.39 µM | actives 0.28% (n = 340,000) | AID 492972;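 active = inhibition above the screen-wide average of all tested compounds plus 3 SD, cut at about 25% in these data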
PAFAH2 inh – PAFAH2 (human) inhibition; Q99487; recombinant PAFAH2, FP-rhodamine activity probe, fluorescence polarization; inhibition, % at 3.39 µM; actives 0.99% (n = 340,000); AID 492956;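 active = inhibition above the mean over all tested compounds plus 3 SD, cut at about 30% in these data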;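 also: inhibitors block probe labeling of enzyme so polarization drops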
pPAFAH inh – pPAFAH (human) enzyme inhibition; recombinant pPAFAH, FP-rhodamine probe fluorescence polarization; actives 1.5% (n = 330,000); inhibition, % at 3.39 µM;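 active = inhibition above the mean inhibition across the screen plus 3 SD, cut at about 25% in these data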;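 also: inhibitors block binding of the rhodamine activity-based probe so polarization drops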
PAFAH1B2 FP inh – PAFAH1B2 (human) inhibition | P68402 | recombinant PAFAH1B2, FP-rhodamine activity probe, fluorescence polarization | inhibition, % at 3.39 µM | actives 1.2% (n = 340,000) | AID 492953;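 active = inhibition above the mean of all tested compounds plus 3 SD, cut at about 24% in these data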
ABHD4 inh – ABHD4 (mouse) inhibition, primary FP screen; purified mABHD4, FP-Rh probe fluorescence polarization; inhibition, % at 8.92 µM; actives 0.54% (n = 370,000); AID 720543;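 active = inhibition exceeding the mean over every tested compound plus 3 SD, cut at about 30% in these data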
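Test system: mABHD4 protein; Read-out basis: % inhibition; Incubation: 45 min + 60 min at 25 °C; Repeats: single replicate; Technique: fluorescence polarization with parallel and perpendicular emission, 525/598 nm; Compound: 8.92 µM, single dose; Benchmarks: full inhibition S159A mutant plus DMSO, zero as sample-well median.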
HTRA1 inh – HTRA1 (human) protease inhibition | Q92743 | recombinant HTRA1, FP-rhodamine activity-based probe, fluorescence polarization | inhibition, % at 5.96 µM | actives 0.5% (n = 340,000) | AID 504803; in the data active = inhibition above about 36%
Target sequence (Q92743 whole entry, looked up): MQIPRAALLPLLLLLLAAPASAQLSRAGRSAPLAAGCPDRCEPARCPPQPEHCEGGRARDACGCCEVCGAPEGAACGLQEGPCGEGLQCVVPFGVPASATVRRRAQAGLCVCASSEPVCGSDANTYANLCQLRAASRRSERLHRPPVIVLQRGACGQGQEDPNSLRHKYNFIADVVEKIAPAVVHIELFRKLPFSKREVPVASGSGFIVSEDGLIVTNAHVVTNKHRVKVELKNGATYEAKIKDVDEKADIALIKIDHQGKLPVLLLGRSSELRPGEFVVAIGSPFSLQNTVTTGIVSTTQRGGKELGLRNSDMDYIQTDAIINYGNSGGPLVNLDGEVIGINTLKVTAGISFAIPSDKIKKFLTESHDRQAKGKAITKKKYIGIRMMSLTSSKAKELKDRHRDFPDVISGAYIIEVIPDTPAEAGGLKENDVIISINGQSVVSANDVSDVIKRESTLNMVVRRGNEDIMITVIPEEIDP
PAFAH2 FP conf – PAFAH2 (human) inhibition, confirmed; recombinant PAFAH2, FP-rhodamine activity probe, fluorescence polarization; shares compounds with PAFAH2 inh; inhibition, % at 3.39 µM; AID 493030; actives 65% (n = 2,300);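 active = mean inhibition over three repeats above a set limit taken from the earlier primary screen, cut at about 30% in these data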;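 also: inhibitor blocks binding of rhodamine activity probe so polarization falls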
A number is an active result; – = inactive; · = no result given.

SMILES	PAFAH1B3 FP inh	PAFAH2 inh	pPAFAH inh	PAFAH1B2 FP inh	ABHD4 inh	HTRA1 inh	PAFAH2 FP conf
Brc1cc2c(cc1Br)OCCOCCOCCOCCO2	–	–	–	–	–	–	·
O=C(COC(=O)c1ccc[nH]c1=O)NCCC1=CCCCC1	–	–	–	–	–	–	·
CCOC(=O)c1c(-c2ccccc2)csc1/N=C/C1C(=O)CCCC1=O	–	–	–	–	–	–	·
COc1ccc(-c2noc(C3CCCN(C(=O)Nc4ccc5c(c4)OCO5)C3)n2)cc1 (stereo unspecified)	·	·	·	·	–	·	·
CC(C)CNC(=O)COC(=O)c1ccc(F)cc1Cl	–	35	–	–	–	–	–
COc1cc(SC)ccc1C(=O)OCC(=O)NC(=O)NC(C)C	–	–	–	–	–	–	·
O=C(COC(=O)c1cccs1)Nc1ccc(Cl)cn1	–	67	–	–	–	–	73
O=C(CSc1nnc(-c2ccco2)n1-c1ccc(Cl)cc1)Nc1ccccc1-c1ccccc1	·	·	·	·	–	·	·
NC(=O)Nc1ccc(C(=O)OCC(=O)Nc2cccc(S(=O)(=O)NC3=NCCCCC3)c2)cc1	–	61	–	–	–	–	65
Cc1ccc(Cn2cc(COC(=O)N3CCOCC3)nn2)cc1	·	·	·	·	–	·	·
COC(=O)[C@]12C[C@H](CC(=O)NCc3cccc4ccccc34)C(=O)N(Cc3cccc4ccccc34)C1=C[C@H](C1CCCC1)O[C@@H]2C	·	·	·	·	–	·	·
CC(=O)c1cc(-c2cccc(C#N)c2)c(=O)n2c1CCC2	·	·	·	·	–	·	·
O=C1CSc2ccc(C(=O)N3CCCC(C(=O)N4CCCCC4)C3)cc2N1 (stereo unspecified)	·	·	·	·	–	·	·
Cc1ccc(S(=O)(=O)N2CCOCC2)cc1NC(=O)COC(=O)/C=C/c1ccco1	–	46	–	–	–	–	45
O=C(COC(=O)c1ccccc1C(=O)c1ccccc1)NCc1ccc(F)cc1	–	43	–	–	–	–	36
CC1CCCC(C(=O)O)N1C(=O)CCSC(=O)c1ccccc1 (stereo unspecified)	–	44.3	–	–	–	–	45.6
COc1ccc(C(=O)OCN2C(=O)c3ccccc3C2=O)cc1	–	37	–	–	–	–	–
CCS(=O)(=O)c1ccc(O)c(NC(=O)CC2(CC(=O)O)CCCC2)c1	–	37	–	–	–	–	–
CCOc1ccc(-n2c(SCC(=O)Nc3ccc(Oc4ccccc4)cc3)nnc2-c2ccncc2)cc1	·	·	·	·	–	·	·
CCC[C@H]1[C@@H](NC(=O)c2ccc(OC)cc2)CC[C@@]23CCCN2C(=O)CCC[C@@H]13	·	·	·	·	–	·	·
Cc1ccccc1NC(=O)CSc1nnc(-c2cc(-c3ccccc3)n[nH]2)n1N	·	·	·	·	–	·	·
O=C(COC(=O)c1ccc(O)cc1)NC1CCCC1	–	77	–	–	–	–	73
Oc1ccccc1/C=N/Nc1nc2ccccc2o1	–	–	–	–	–	–	·
O=C(COC(=O)/C=C/c1ccc(C(F)(F)F)cc1)NCC1CCCCC1	–	30	–	–	–	–	–
O=C(COC(=O)CNC(=O)C1CCCCC1)Nc1ccc(F)c([N+](=O)[O-])c1	–	–	–	–	–	–	·
SMILES	PAFAH1B3 FP inh	PAFAH2 inh	pPAFAH inh	PAFAH1B2 FP inh	ABHD4 inh	HTRA1 inh	PAFAH2 FP conf
Cc1ccc(-c2c(C#N)c(N)n3c(nc4ccccc43)c2C#N)cc1	–	46.2	–	–	–	–	33.5
COC(=O)[C@H](C(C)C)N1Cc2nnn(Cc3ccccc3)c2-c2ccccc2S1(=O)=O	·	·	·	·	–	·	·
NC(=O)C1CC(=O)N(c2ccc(OCC(=O)N3CCCC3)cc2)C1 (stereo unspecified)	–	57	·	–	–	–	48
CCN(CC)c1ccc(S(=O)(=O)N2CCOCC2)cc1NC(=O)COC(=O)/C=C/c1ccc(O)c(OC)c1	–	65	·	–	–	–	66
COc1ccc(/C=C2\Oc3cc(OCC(=O)N4CCC[C@H]4C(=O)O)ccc3C2=O)c(OC)c1	–	–	–	–	·	–	·
CCN(CC)C(=O)CC[C@@H]1CC[C@]2(CCCN(C(=O)C(C)(C)C)C2)O1	·	·	·	·	–	·	·
COc1ccccc1-n1c(SCC(=O)N2CCOCC2)nc(O)c(Cc2ccccc2)c1=O	–	–	–	–	–	–	·
CN(C)c1cccc(-c2cnc(N3CCC(C(N)=O)CC3)s2)c1	·	·	·	·	–	·	·
C/C=C/C(=O)OCC(=O)Nc1ccc(SC(F)F)cc1	–	56	–	–	–	–	48
O=c1oc(-c2ccccc2)nc2sc3c(c12)CCC3	–	72	–	–	–	–	74
Cc1cccn2c(CNCCCn3ncc4ccccc43)c(C(=O)N3CCCCC3)nc12	–	–	–	–	–	–	·
Cc1ccc(C(=O)OCC(=O)NC2CCCC2)cc1	–	82	–	–	–	–	76
CN(Cc1ccco1)C(=O)c1cc2c(s1)-c1ccc(Cl)cc1S(=O)(=O)C2	–	51	–	–	–	–	–
O=C1C(=O)N(CCCN2CCOCC2)C(c2ccc(F)cc2)/C1=C(\O)c1ccc2c(c1)OCCO2 (stereo unspecified)	–	48	–	–	–	–	–
COc1ccc(NC(=O)COC(=O)c2cc3c(s2)CCC3)cc1	–	77	–	–	·	–	82
CN1OC[C@@H]2CN(C(=O)C3CCCCC3)[C@H](c3ccc(N4CCCCC4)cc3)C[C@@H]21	·	·	·	·	–	·	·
COc1cccc(NC(=O)COC(=O)C2C3CC4OC(=O)C2C4C3)c1 (stereo unspecified)	–	79	–	–	–	–	68
O=C1CCCC2=C1C(c1ccccc1)C1C(=O)c3ccccc3C1=N2 (stereo unspecified)	–	–	–	–	–	–	·
CCOc1ccc2c(c1)-c1c(ssc1=S)C(C)(C)N2C(=O)CSC1=NCCS1	–	–	–	–	–	–	·
COc1ccc(C(=O)OCC(=O)NCC2CCCCC2)c(OC)c1	–	65.9	·	–	–	–	57.0
N/C(=N\OC(=O)c1ccc(Br)o1)c1cccnc1	–	–	–	–	–	–	·
O=C(N[C@H](Cc1ccccc1)C(=O)NCCCN1CCCC1=O)[C@H]1O[C@@H](n2ccc(=O)[nH]c2=O)[C@H](O)[C@@H]1O	·	·	·	·	–	·	·
O=C(CCS(=O)(=O)c1cc2c(cc1Br)CCN2C(=O)C1CC1)N1CCN(c2ccccn2)CC1	·	·	·	·	–	·	·
CC(=O)N1CCN(c2cc(-c3ccco3)nc3cc(-c4ccccc4)nn23)CC1	·	·	·	·	–	·	·
Cn1cccc1C(=O)OCC(=O)N1CCc2ccccc21	–	31	–	–	–	–	–
CC(C)(C)NC(=O)COC(=O)c1ccccc1C(=O)c1ccccc1	–	69	–	–	–	–	56
CC(C)n1nc(C(=O)Nc2nnc(SCc3c(Cl)cccc3Cl)s2)c2ccccc2c1=O	–	40.0	–	–	–	–	65.9
CCOC(=O)Cc1c(C)nc2c(-c3cccc(Br)c3)c[nH]n2c1=O	–	32.6	–	–	–	–	–
CC1(c2nnnn2C2CCCCC2)CCCC(=O)N1CCc1ccc(O)cc1 (stereo unspecified)	·	·	·	·	–	·	·
